Assay outcomes from PubChem BioAssay.
UBC13 inh: blocks human UBC13 polyubiquitin chain formation; AID 485273; P61088; TR-FRET; actives 0.47% (n = 330,000); inhibition, % at 20 µM; in the data active means inhibition above about 45%, passing the limit was not always enough
Target sequence (P61088 whole entry, looked up): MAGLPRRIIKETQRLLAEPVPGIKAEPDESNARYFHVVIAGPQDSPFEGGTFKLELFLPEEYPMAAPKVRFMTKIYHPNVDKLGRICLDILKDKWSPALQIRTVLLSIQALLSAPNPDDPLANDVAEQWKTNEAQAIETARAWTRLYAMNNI
SENP7 inh: SENP7 protease inhibition | Q9BQF6 | recombinant SENP7, Z-RLRGG-aminoluciferin luminescence, 40 min | inhibition, % at 5 µM | actives 1.5% (n = 330,000) | AID 434973;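 active means inhibition above about 50% at the single test dose, limit read from the data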
SENP8 block-1: inhibitors of human SENP8 protease. Q96LD8. actives 1.2% (n = 330,000). inhibition, % at 10 µM. AID 2540. purified SENP8, Z-RLRGG-aminoluciferin cleavage, luminescence; in the data active means inhibition above about 50%
Target sequence (Q96LD8 whole entry, looked up): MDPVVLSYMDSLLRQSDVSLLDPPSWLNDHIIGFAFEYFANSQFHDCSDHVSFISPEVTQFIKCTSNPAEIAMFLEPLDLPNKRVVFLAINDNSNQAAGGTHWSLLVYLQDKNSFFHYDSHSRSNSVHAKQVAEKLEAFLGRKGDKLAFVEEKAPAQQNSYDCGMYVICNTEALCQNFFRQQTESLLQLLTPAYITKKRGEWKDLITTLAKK
Apaf1 inhib: blocks human Apaf-1 apoptosome activity | actives 0.71% (n = 330,000) | inhibition, % at 20 µM | O14727 | AID 489030 | reconstituted apoptosome caspase-3 activity, DEVD-Rh110 fluorescence; active means inhibition of at least 40% at 20 µM
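System: reconstituted apoptosome with Apaf-1, cytochrome c, caspase-9, procaspase-3, dATP; Signal: Rh110 fluorescence intensity; Schedule: 30 min compound preincubation, 50 min activation, room temperature; Reagent: cytochrome c trigger plus (Z-DEVD)2-Rh110 caspase-3 substrate.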
SENP6 inh: inhibitors of human SENP6 protease | Q9GZR1 | Recombinant SENP6 catalytic domain, aminoluciferin luminescence | inhibition, % at 10 µM | actives 1.8% (n = 330,000) | AID 2599;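 active means inhibition above about 50% at the single tested dose, limit read from the data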
SENP8 block-2: blocks human SENP8 cleavage of Nedd8 substrate. Q96LD8. recombinant SENP8, Nedd8 substrate fluorescence. inhibition, % at 20 µM. actives 0.64% (n = 360,000); in the data active means inhibition mostly above about 40%, no sharp cut-off; inactive means mostly below about 27%
Apaf-1 inh conf2: confirmation of Apaf-1 inhibitors; shares compounds with Apaf1 inhib; AID 504614; reconstituted apoptosome, caspase-3 DEVD-Rh110 fluorescence; inhibition, % at 20 µM; actives 25% (n = 1,800);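 active means mean inhibition of at least 40% at 20 µM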
Rh110 interf inh: interferes with Rh110 fluorescence, flagging false Apaf-1 inhibitors; shares compounds with Apaf1 inhib; Rh110 fluorescence interference, quenched caspase reaction; activation (fluorescence interference), % at 20 µM; 1,800 tested, under 10 active; AID 504615;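 active means signal rise of 40% or more at 20 µM, treated as a fluorescence artifact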
Apaf1 inh interf: counter-screen for Apaf-1 inhibitors: fluorescence interference, dose response | shares compounds with Apaf1 inhib | fluorescence interference counterscreen, Apaf-1 assay format | IC50, µM | 460 tested, under 10 active | AID 588538; call rule not given here
Large screens that a line does not name were inactive (follow-up assays come after a bar, where shown). Rows were chosen to be rich in hits. Some 3.1% of all compounds tested hit in one or more screens of this group.

O=C(Nc1ccccc1F)c1csc([C@@H]2C[C@H](O)[C@@H](CO)O2)n1	none (no result: UBC13 inh, SENP7 inh, SENP8 block-1, Apaf1 inhib, SENP6 inh)
CC1(C(=O)NCc2ccccc2)CSCC(=O)N1C1CC1 (stereo not drawn)	none (no result: UBC13 inh, SENP7 inh, SENP8 block-1, Apaf1 inhib, SENP6 inh)
COc1cccc(/C=N/NC(=O)NC23CC4CC(CC(C4)C2)C3)c1O	Apaf1 inhib 40 | Apaf-1 inh conf2 inactive | Rh110 interf inh inactive
CCOC(=O)c1c2ccc(OCC(=O)NN)cc2n2ccccc12	Apaf1 inhib 42 | Apaf-1 inh conf2 53 | Rh110 interf inh inactive | Apaf1 inh interf inactive
O=C(CCn1c2c(c3ccccc31)CCCC2)NNC(=O)c1ccc([N+](=O)[O-])cc1	Apaf1 inhib 80.9 | Apaf-1 inh conf2 85.2 | Rh110 interf inh inactive | Apaf1 inh interf inactive
CC1(C)Cc2c(sc(NC(=O)COc3cccc4ccccc34)c2C#N)C(C)(C)N1	Apaf1 inhib 46.5 | Apaf-1 inh conf2 inactive | Rh110 interf inh inactive
Cc1ccc(N2CCN(S(=O)(=O)c3cccs3)CC2C)cc1 (stereo not drawn)	Apaf1 inhib 62.2 | Apaf-1 inh conf2 inactive | Rh110 interf inh inactive
COCCN1C=C2C(=O)C(C)(OC(=O)CCC(=O)OC)C(=O)C(Br)=C2C=C1c1ccc(OC)cc1 (stereo not drawn)	Apaf1 inhib 77 | Apaf-1 inh conf2 84 | Rh110 interf inh inactive
CCc1ccc(C(O)c2ncc(-c3ccc(C)cc3)[nH]2)cc1 (stereo not drawn)	none (no result: UBC13 inh, SENP7 inh, SENP8 block-1, Apaf1 inhib, SENP6 inh)
C#CCOCCOCCOCCNc1nc(N2CCN(C(=O)[C@H]([C@@H](C)CC)n3cc(CCCN=C(N)N)nn3)CC2)nc(N2CCN(C(=O)[C@H](CCCCN)n3cc(CC(C)O)nn3)CC2)n1 (stereo partly drawn)	none
S=C(NCc1ccc2c(c1)OCO2)Nc1ccc2nsnc2c1	Apaf1 inhib 61.6 | Apaf-1 inh conf2 inactive | Rh110 interf inh inactive
COc1ccc(-c2ccc(CN3C(C(C)C)C(=O)N(Cc4cn(CCC5OCCO5)nn4)CCS3(=O)=O)cc2)cc1 (stereo not drawn)	none (no result: UBC13 inh, SENP7 inh, SENP8 block-1, Apaf1 inhib, SENP6 inh)
CCC(=O)Nc1c(C#N)c2nc3ccccc3nc2n1-c1ccc(C)cc1	none (no result: UBC13 inh, SENP7 inh, SENP8 block-1, Apaf1 inhib, SENP6 inh)
CCOC(=O)c1c(C)n(-c2ccc(C)cc2)c2c(C(C(C)=O)C(=O)O)c(Br)c(O)c(O)c12 (stereo not drawn)	Apaf1 inhib 49.6 | Apaf-1 inh conf2 62.3 | Rh110 interf inh inactive | Apaf1 inh interf inactive
CN(C(=S)Nc1ccc(SC(F)F)cc1)c1ccc(O)cc1	Apaf1 inhib 69.9 | Apaf-1 inh conf2 inactive | Rh110 interf inh inactive
CCCNC(=O)C1(C)CCCN(C(=O)c2c(C)noc2C)C1 (stereo not drawn)	none (no result: UBC13 inh, SENP7 inh, SENP8 block-1, Apaf1 inhib, SENP6 inh)
COc1ccc(C(=O)N(Cc2ccccc2)c2cccc(C)c2)cc1S(=O)(=O)N1CCOCC1	Apaf1 inhib 45.2 | Apaf-1 inh conf2 inactive | Rh110 interf inh inactive
CCOc1ccccc1N1CCN(C(=O)C2c3ccccc3Oc3ccccc32)CC1	Apaf1 inhib 40.9 | Apaf-1 inh conf2 40.2 | Rh110 interf inh inactive | Apaf1 inh interf inactive
COc1ccc(C(=O)Nc2nc3cc(OC)c(OC)cc3c(=O)[nH]2)cc1	none
NS(=O)(=O)c1ccc2c(c1)C1C=CCC1C(C1CC=CCC1)N2 (stereo not drawn)	Apaf1 inhib 47 | Apaf-1 inh conf2 inactive | Rh110 interf inh inactive
CCc1ccc(S(=O)(=O)/N=C2\C=C(Nc3cccc(C(=O)O)c3)C(=O)c3ccccc32)cc1	SENP8 block-1 95.0, Apaf1 inhib 90.7, SENP6 inh 92.4, SENP8 block-2 69.6 | Apaf-1 inh conf2 89.6 | Rh110 interf inh inactive | Apaf1 inh interf inactive
CCN(CC(=O)Nc1cc(Cl)ccc1C)CC(=O)NC1CC1	none (no result: UBC13 inh, SENP7 inh, SENP8 block-1, Apaf1 inhib, SENP6 inh)
COC(=O)CCC(=O)OC1(C)C(=O)C=C2C=C(C3CC3)N(C3CCCC3)C=C2C1=O (stereo not drawn)	Apaf1 inhib 67.5 | Apaf-1 inh conf2 inactive | Rh110 interf inh inactive
COc1ccc(-c2nc3nc(C)c(Cc4ccccc4)c(=O)n3[nH]2)cc1	Apaf1 inhib 49.5 | Apaf-1 inh conf2 46.7 | Rh110 interf inh inactive
CCN(CC1CCCO1)C(=O)CCc1nnc(CCc2ccccc2)o1 (stereo not drawn)	none (no result: UBC13 inh, SENP7 inh, SENP8 block-1, Apaf1 inhib, SENP6 inh)
